31 compounds from ChEMBL document CHEMBL2086386, “Potent and orally efficacious benzothiazole amides as TRPV1 antagonists” (Bioorg Med Chem Lett, 2012) can be followed below.

Data set [1] can be described thus: Clearance in rat hepatocytes assessed as per 10^6 cells. The format is ADME, cell-based, Hepatocyte. To be noted: read-out: CLH.
Data set [2] is described as follows: Aqueous solubility of the compound in sodium phosphate buffer at pH 7.4. The format is physicochemical. The method, boiled down:
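Solubility measured in 0.1 M sodium phosphate buffer.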

The target in data set [3] is Transient receptor potential cation channel subfamily V member 1 (Homo sapiens, UniProt Q8NER1). The data set is described as follows: Antagonist activity at human recombinant TRPV1 receptor assessed as inhibition of capsaicin-induced calcium uptake by FLIPR assay. The format is functional. In a few lines: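 Whole-cell fluorescence imaging assay (FLIPR II) of the rise in intracellular Ca2+ on capsaicin addition. Inhibition by the test compound is quantified.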

Data set [4] has as its target Transient receptor potential cation channel subfamily V member 1 (Rattus norvegicus) (UniProt O35433). The data set is described as follows: Binding affinity to rat TRPV1 at 1 uM.
Data set [5] in a line: Half life in iv dosed Sprague-Dawley rat. The format is ADME, organism-based. The settings on record: in vivo.
Data set [6] deals with Rattus norvegicus. The data set is described as follows: Toxicity in Sprague-Dawley rat assessed as effect on body temperature at 100 umol/kg, po. The format is organism-based. To be noted: in vivo.
Data set [7] can be described thus: Oral bioavailability in Sprague-Dawley rat. The settings on record: in vivo. The format is ADME, organism-based.
The subject of data set [8] is Rattus norvegicus. In words: Analgesic activity against carrageenan-induced thermal hyperalgesia in Sprague-Dawley rat assessed as paw withdrawal latency at 100 umol/kg, po after 30 mins after 3 hrs. The format is functional. In a few lines: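 Male Sprague-Dawley rats (125-200 g), groups of 7. Under isoflurane, 100 µl of 1% carrageenan is injected subcutaneously into the plantar left hind paw, and testing is done 3 h later. After 30 min acclimation on a 30 °C glass surface, radiant heat is focused on the affected paw. Withdrawal latency is the mean of two trials about 5 min apart, with a 20 s cut-off. Naïve rats serve as controls. Single oral dose.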

Data set [9] has as its system Rattus norvegicus. In words: Analgesic activity against capsaicin-induced thermal hyperalgesia in Sprague-Dawley rat assessed as paw withdrawal latency at 90 umol/kg, po after 30 mins. The format is functional. In a few lines: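 Male Sprague-Dawley rats (125-200 g), groups of 7, acclimatized at least 3 days and tested in the light phase. Capsaicin 10 μg/5 μL is injected intradermally into the plantar left hind paw of restrained rats. Heat hyperalgesia is read 30 min later as radiant-heat paw withdrawal latency on a 30 °C glass surface: two trials about 5 min apart, averaged, 20 s cut-off. Naïve rats serve as controls. Single oral dose.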

The nature of data set [10]: Intrinsic clearance in human liver microsomes assessed per mg of protein. The format is ADME, Microsome. To be noted: read-out: CLH. On the technique in general: Liver microsomes are vesicles of endoplasmic reticulum, rich in cytochrome P450 enzymes.

Molecules are shown by their SMILES. Values after ≈ are worked out from the molar mass of the structure shown. Active and inactive are the calls of the source.

Sequence of Transient receptor potential cation channel subfamily V member 1 (Q8NER1 whole entry): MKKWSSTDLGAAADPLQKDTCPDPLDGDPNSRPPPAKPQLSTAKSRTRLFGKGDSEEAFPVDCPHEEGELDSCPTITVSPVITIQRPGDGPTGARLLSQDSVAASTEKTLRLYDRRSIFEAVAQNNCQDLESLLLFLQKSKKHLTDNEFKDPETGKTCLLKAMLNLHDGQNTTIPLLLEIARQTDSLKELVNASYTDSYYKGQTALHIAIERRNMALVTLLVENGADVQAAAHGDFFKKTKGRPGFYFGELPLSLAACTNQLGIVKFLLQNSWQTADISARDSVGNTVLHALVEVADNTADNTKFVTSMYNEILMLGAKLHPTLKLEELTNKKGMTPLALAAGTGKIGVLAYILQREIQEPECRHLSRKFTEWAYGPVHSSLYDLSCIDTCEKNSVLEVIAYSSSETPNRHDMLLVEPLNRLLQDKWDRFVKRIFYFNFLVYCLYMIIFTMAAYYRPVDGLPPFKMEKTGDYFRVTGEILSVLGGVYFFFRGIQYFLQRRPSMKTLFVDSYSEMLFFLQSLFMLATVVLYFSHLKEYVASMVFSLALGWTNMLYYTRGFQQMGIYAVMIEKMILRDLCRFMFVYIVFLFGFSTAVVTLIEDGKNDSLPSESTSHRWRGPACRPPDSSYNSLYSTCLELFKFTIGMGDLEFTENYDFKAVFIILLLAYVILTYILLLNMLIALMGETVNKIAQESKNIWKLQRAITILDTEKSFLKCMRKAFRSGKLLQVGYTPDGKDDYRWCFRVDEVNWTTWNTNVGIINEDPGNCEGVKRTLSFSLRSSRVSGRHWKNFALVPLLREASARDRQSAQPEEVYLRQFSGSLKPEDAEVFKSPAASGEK
Sequence of Transient receptor potential cation channel subfamily V member 1 (Rattus norvegicus) (O35433 whole entry): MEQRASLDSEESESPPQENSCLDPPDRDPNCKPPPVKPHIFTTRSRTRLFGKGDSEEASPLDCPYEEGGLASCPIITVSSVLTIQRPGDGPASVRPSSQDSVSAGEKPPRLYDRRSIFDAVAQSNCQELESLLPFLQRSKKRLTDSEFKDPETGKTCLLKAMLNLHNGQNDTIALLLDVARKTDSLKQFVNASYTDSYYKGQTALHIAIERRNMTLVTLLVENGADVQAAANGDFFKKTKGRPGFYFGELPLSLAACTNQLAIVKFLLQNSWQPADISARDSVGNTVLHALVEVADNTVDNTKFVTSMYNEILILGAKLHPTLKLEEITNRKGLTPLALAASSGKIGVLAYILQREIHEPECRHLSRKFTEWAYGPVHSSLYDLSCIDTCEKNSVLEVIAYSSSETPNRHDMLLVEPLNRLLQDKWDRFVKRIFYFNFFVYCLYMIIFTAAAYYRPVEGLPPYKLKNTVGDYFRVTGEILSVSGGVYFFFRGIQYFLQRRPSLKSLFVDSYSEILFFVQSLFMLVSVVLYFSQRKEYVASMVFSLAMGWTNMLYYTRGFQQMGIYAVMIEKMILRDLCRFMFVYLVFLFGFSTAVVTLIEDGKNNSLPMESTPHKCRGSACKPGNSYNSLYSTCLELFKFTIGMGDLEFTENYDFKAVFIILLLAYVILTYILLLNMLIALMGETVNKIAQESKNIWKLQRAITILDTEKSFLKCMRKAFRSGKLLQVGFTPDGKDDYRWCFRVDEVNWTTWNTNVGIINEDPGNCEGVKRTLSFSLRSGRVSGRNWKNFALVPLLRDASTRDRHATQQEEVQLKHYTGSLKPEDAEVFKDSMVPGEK

As usually defined, the solubility is the dissolved amount per volume that the medium holds. A lower solubility goes with little dissolved substance. Consider `Cc1cc(OC(C)C)ccc1C(=O)Nc1ccc2sc(CO)nc2c1`, for which the hepatocyte CLint in [1] amounted to 12 µL/min/1e6 cells. This compound displayed a solubility in data set [2] of 9 µM (≈ 3.21 µg/mL).
By IC50 is commonly meant the concentration needed to halve the response being measured. `CC(C)(C)c1ccc(C(=O)Nc2ccc3sc(CN)nc3c2)cc1`: the IC50 in [3] was 987 nM.
Take `O=C(Nc1ccc2sc(CO)nc2c1)c1ccc(N2CCCCC2)nc1`: the concentration in solution in data set [2] (solubility) was 4 µM (≈ 1.47 µg/mL).
Consider `CC(=O)NCc1nc2cc(NC(=O)c3ccc(C(C)(C)C)cc3)ccc2s1`, for which, in data set [3], the IC50 came out at 2410 nM.
`O=C(Nc1ccc2sc(CO)nc2c1)C1CCC(C(F)(F)F)CC1` (stereo not drawn): the IC50 in data set [3] is more than 10000 nM. In data set [2], the solubility came to 77 µM (≈ 27.6 µg/mL).
Take `O=C(Nc1ccc2sc(CO)nc2c1)c1ccc(C(F)(F)F)cc1`: the IC50 in [3] amounted to 11.9 nM.
Regarding `O=C(Nc1ccc2sc(CO)nc2c1)c1ccc(OCC(F)(F)F)nc1`, in data set [3], the IC50 is 41 nM. In data set [2], the concentration in solution (solubility) was 9 µM (≈ 3.45 µg/mL).
Turning to `CC(O)c1nc2cc(NC(=O)c3ccc(C(C)(C)C)cc3)ccc2s1` (racemic), in data set [3], the IC50 turned out to be 223 nM.
Regarding `C#Cc1ccc(C(=O)Nc2ccc3sc(CO)nc3c2)cc1`, the IC50 in [3] amounted to 175 nM. For the same compound, the concentration in solution in data set [2] (solubility) was 25 µM (≈ 7.71 µg/mL).
Broadly, the half-life is how long it takes for the measured level to halve. A word on the bioavailability: it is the share of a dose that reaches the circulation, judged against a reference dose that is usually intravenous. A low value points to poor availability. As to `Cc1cc(Br)ccc1C(=O)Nc1ccc2sc(CO)nc2c1`, in [4], the result was Active. Further, the half-life in [5] is 2.4 h. The Activity result in the data set with Rattus norvegicus [6] was “Non-toxic”; in the data set with Rattus norvegicus [8], 35%; in the data set on Rattus norvegicus [9], 72%. Further, the hepatocyte CLint in [1] was determined as 24 µL/min/1e6 cells. The bioavailability in data set [7] was found to be 53%. Also, in data set [3], the IC50 turned out to be 52.3 nM. Besides, in data set [2], the solubility stood at 10 µM (≈ 3.77 µg/mL).
Take `CC(C)(C)OCc1ccc(C(=O)Nc2ccc3sc(CO)nc3c2)cc1`: the IC50 in [3] came to 52.2 nM. This compound also came in with a solubility in [2] of 11 µM (≈ 4.08 µg/mL).
`CCN(CC)Cc1ccc(C(=O)Nc2ccc3sc(CO)nc3c2)cc1`: the IC50 in [3] was more than 10000 nM. Further, in data set [2], the solubility was determined as 5160 µM (≈ 1910 µg/mL).
For `CC(C)Oc1ccc(C(=O)Nc2ccc3sc(CO)nc3c2)cc1`, in data set [10], the microsomal CLint is 12 µL/min/mg. Also, the hepatocyte CLint in data set [1] turned out to be 57 µL/min/1e6 cells. For the same compound, the IC50 in data set [3] is 33.4 nM. Also, the solubility in data set [2] worked out at 38 µM (≈ 13 µg/mL).
With `O=S(=O)(Nc1ccc2sc(CO)nc2c1)c1ccc(Br)cc1`, the IC50 in [3] was more than 10000 nM.
As for `Cc1nc2cc(NC(=O)c3ccc(C(C)(C)C)cc3)ccc2s1`, in [3], the IC50 came out at 27 nM. The compound also registered a solubility in data set [2] of 2.2 µM (≈ 0.714 µg/mL).
On to `CC(C)(C)c1ccc(NC(=O)c2ccc3sc(CO)nc3c2)cc1`, for which the IC50 in data set [3] was more than 10000 nM.
On to `CC(C)(C)c1ccc(C(=O)Nc2ccc3sc(CO)nc3c2)cc1`, for which, in data set [10], the microsomal CLint came out at 57 µL/min/mg. In addition, in [3], the IC50 came out at 3.7 nM. For the same compound, the solubility in data set [2] worked out at 6 µM (≈ 2.04 µg/mL).
`O=C(Nc1ccc2sc(CO)nc2c1)c1ccc(Br)cc1`: the hepatocyte CLint in [1] was 54 µL/min/1e6 cells. In addition, the IC50 in data set [3] stood at 26.5 nM. Further, the solubility in data set [2] is 5 µM (≈ 1.82 µg/mL).
Take `O=C(Nc1ccc2sc(CO)nc2c1)c1ccc(C(F)(F)F)nc1`: the microsomal CLint in data set [10] stood at 13 µL/min/mg. In [2], this compound came in with a solubility of 61 µM (≈ 21.6 µg/mL).
Consider `O=C(Nc1ccc2sc(CO)nc2c1)c1ccc(Cl)cc1`, for which the microsomal CLint in [10] worked out at 14 µL/min/mg. Further, the hepatocyte CLint in [1] came out at 66 µL/min/1e6 cells. In addition, the IC50 in [3] was 68.2 nM. In addition, the solubility in [2] is 3 µM (≈ 0.956 µg/mL).
Turning to `CC(C)(C)c1ccc(CNc2ccc3sc(CO)nc3c2)cc1`, in data set [3], the IC50 came out at 833 nM.
Regarding `CC(C)(C)Oc1cccc(C(=O)Nc2ccc3sc(CO)nc3c2)c1`, the IC50 in [3] came out at 1070 nM. Besides, in data set [2], the solubility was determined as 181 µM (≈ 64.5 µg/mL).
In the case of `Cc1ccc(CCNC(=O)c2ccc3sc(CO)nc3c2)cc1`, in [3], the IC50 came to 1610 nM.
In the case of `Cc1ccc(-c2cc(C(F)(F)F)nn2-c2ccc(S(N)(=O)=O)cc2)cc1` [CELECOXIB], in the data set with Rattus norvegicus [8], the Activity turned out to be 35%.
Turning to `O=S(=O)(Nc1ccc(C(F)(F)F)cc1)c1ccc2sc(CO)nc2c1`, in data set [3], the IC50 was 5570 nM.
In the case of `Cn1nc(C(F)(F)F)cc1C(=O)Nc1ccc2sc(CO)nc2c1`, the microsomal CLint in data set [10] worked out at 9 µL/min/mg. In addition, in [3], the IC50 worked out at 157 nM. Also, the concentration in solution in data set [2] (solubility) was 14 µM (≈ 4.99 µg/mL).
For the compound `CC(C)(C)c1ccc(C(=O)Nc2ccc3sc(CNS(C)(=O)=O)nc3c2)cc1`, in [3], the IC50 turned out to be 708 nM.
Regarding `Cc1cc(Cl)ccc1C(=O)Nc1ccc2sc(CO)nc2c1`, the hepatocyte CLint in [1] came to 17 µL/min/1e6 cells. Moreover, the IC50 in data set [3] stood at 85.9 nM. The solubility in data set [2] worked out at 7 µM (≈ 2.33 µg/mL).
In the case of `CC(C)(C)Oc1ccc(C(=O)Nc2ccc3sc(CO)nc3c2)cc1`, the microsomal CLint in data set [10] came to 19 µL/min/mg. Besides, in [3], the IC50 came out at 9.8 nM. Also, in data set [2], the concentration in solution (solubility) was 64 µM (≈ 22.8 µg/mL).
On to `O=C(Nc1ccc2sc(CO)nc2c1)c1ccc(CN2CCOCC2)cc1`, for which, in data set [10], the microsomal CLint was 13 µL/min/mg. In addition, in [3], the IC50 was more than 10000 nM. This compound also returned a solubility in data set [2] of 419 µM (≈ 161 µg/mL).
For the compound `CCOCc1ccc(C(=O)Nc2ccc3sc(CO)nc3c2)cc1`, the microsomal CLint in [10] is 24 µL/min/mg. Besides, the IC50 in data set [3] came to 489 nM. The compound also had a solubility in [2] of 37 µM (≈ 12.7 µg/mL).
